Assay outcomes: PubChem, several laboratories
VIM-2 inhibitor – blocks Pseudomonas aeruginosa VIM-2 metallo-beta-lactamase. purified VIM-2, nitrocefin hydrolysis, epi-absorbance fluorescence. inhibition, % at 5.6 µM. 0.89% of 290,000 active;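 active means inhibition above the mean of all tested compounds plus 3 SD, cutoff set per screening run, cut at about 7.5% in these data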;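 further: red hydrolysis product quenches plate fluorescence so inhibitors raise well fluorescence; 0% = enzyme with DMSO and 100% = DMSO without enzyme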
IMP-1 inhibitor – inhibitors of Pseudomonas aeruginosa IMP-1 metallo-beta-lactamase; purified IMP-1, nitrocefin hydrolysis, epi-absorbance fluorescence; inhibition, % at 5.6 µM; 0.45% of 290,000 active; AID 1556;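 active means inhibition above the mean plus 3 SD of all compounds in the same screening run, cut at about 4.5% in these data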;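 further: 0% = IMP-1 with DMSO and 100% = DMSO wells lacking enzyme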
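Test system: recombinant IMP-1 enzyme, purified / Medium: HEPES buffer pH 7.1 with ZnSO4 and Brij 35 / Doses: single dose, 5.6 µM / Times: 25 °C, 15 min preincubation, 25 min reaction / Detection: Epi-absorbance via hydrolysed-nitrocefin quenching of white-plate fluorescence, 480/530 nm, EDTA stop / Evaluation: percent inhibition from optical density relative to buffer-blank wells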
PHOSPHO1 inh – inhibitors of human PHOSPHO1 phosphatase; Q8TCT1; recombinant PHOSPHO1, absorbance phosphatase assay; inhibition, % at 13.3 µM; 1.1% of 290,000 active; in the data active means inhibition above about 60%
Target sequence (Q8TCT1 whole entry, looked up): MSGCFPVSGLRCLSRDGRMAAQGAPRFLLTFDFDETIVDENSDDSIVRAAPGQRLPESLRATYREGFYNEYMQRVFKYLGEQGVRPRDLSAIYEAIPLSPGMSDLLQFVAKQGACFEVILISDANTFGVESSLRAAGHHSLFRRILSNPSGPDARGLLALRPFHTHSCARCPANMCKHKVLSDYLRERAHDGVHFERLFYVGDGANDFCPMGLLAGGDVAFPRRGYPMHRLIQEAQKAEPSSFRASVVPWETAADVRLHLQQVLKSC
PvdQ inh – blocks Pseudomonas aeruginosa PvdQ acylase activity; 0.063% of 340,000 active; inhibition, % at 10 µM; purified PvdQ acylase, fluorescence plate reader; AID 488965; in the data active means inhibition above about 30%, passing the limit was not always enough;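 further: 0% = vehicle neutral wells and 100% = reference inhibitor wells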
Yeast superoxide – yeast age-related superoxide inhibition as caloric restriction mimetic; S. cerevisiae aged cells, superoxide DHE fluorescence; hits give low values; superoxide response (% of plate mean), % at 10 µM; 0.18% of 330,000 active;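 active means superoxide response under a set limit, about three screen SD below normal, cut at about 65% in these data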;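 further: yeast aged for seven days with compound at 30 °C before DHE staining; 100% = average MFI of all compound-treated wells on the plate with controls excluded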
An asterisk follows results filed as active; x = not tested or not shown. Most compounds without a hit are left out; they make up all but 2.2% or so of the library.

SMILES | VIM-2 inhibitor | IMP-1 inhibitor | PHOSPHO1 inh | PvdQ inh | Yeast superoxide
S=C(NCCN1CCOCC1)Nc1ccccc1Cl | 2.0 | -1.4 | -9.8 | -9.5 | 97.2
CCOC(=O)CNC(=O)CSc1nnc(-c2ccco2)n1Cc1ccco1 | 1.0 | -4.4 | 91.7* | -18.4 | 91.8
Cc1ccc(S(=O)(=O)N/N=C/c2ccccc2F)cc1[N+](=O)[O-] | -0.8 | 5.9* | x | 8.7 | 94.0
S=c1[nH]nc(-c2cccc(Cl)c2)n1/N=C/c1ccc(-c2ccccc2Br)o1 | -3.5 | -1.5 | 3.2 | -3.7 | 112.7
COc1ccc(/C=C/C(=O)NC(=S)NNC(=O)c2ccco2)cc1 | -3.0 | -1.9 | 4.9 | -3.8 | 165.3
CSc1sc(-c2ccnc(SCC(=O)C(C)(C)C)n2)c2c1C(=O)CC(C)(C)C2 | 3.6 | 13.6* | 17.7 | -3.1 | 98.9
COC(=O)c1ccc(C2Nc3ccc(/C(C)=N/NC(=O)C(OC)c4ccccc4)cc3C3C=CCC32)cc1 (stereo not drawn) | -4.9 | -2.2 | 24.4 | 5.2 | 114.5
CCc1c(C)c(C#N)c2nc3ccccc3n2c1NCC1CCCO1 (stereo not drawn) | 7.8* | -1.0 | -6.8 | -14.3 | 88.7
COc1ccc(CC(=O)NCc2n[nH]c(=S)n2-c2ccccc2)cc1 | 5.8 | -0.7 | -19.0 | -4.1 | 96.8
O=C(CSc1cccc[n+]1[O-])Nc1ccc(N2CCOCC2)cc1 | -4.1 | -2.6 | 8.4 | x | 113.2
CNC(=O)c1ccsc1NC(=O)CS(=O)(=O)c1ccc(Cl)cc1 | -4.4 | -2.8 | 64.0* | -16.0 | 91.0
Cc1ccc(-n2c(Cc3cccn3C)nnc2SCC(N)=O)cc1 | -4.0 | -3.8 | 20.6 | -11.6 | 101.3
CCC(C)Nc1nc(-c2c[nH]c3ccccc23)cs1 (stereo not drawn) | -1.9 | -3.4 | 28.0 | 1.9 | 94.0
CC(C)c1ccc(NC2CCCN(C(=O)C3=NN(C)C(=O)CC3)C2)cc1 (stereo not drawn) | -0.2 | -1.9 | 27.9 | -8.7 | 115.7
O=S(=O)(Nc1nc(-c2sccc2Cl)cs1)c1cc(Cl)ccc1Cl | 4.8 | 1.5 | -21.7 | 10.4 | 108.7
CCOc1ccc(C(=O)NCC(=O)OCc2nnc(-c3ccccc3)o2)cc1OCC | x | x | x | -3.5 | 68.8
CCCN(CCC)CCCNC(=O)c1ccc2c(Cl)c3c(nc2c1)CCC3 | 9.6* | -3.4 | 42.2 | 7.2 | 93.8
Cc1c(OC(C)C(=O)NCC(O)c2ccccc2)ccc2c3c(c(=O)oc12)CCCC3 (stereo not drawn) | 10.5* | 1.6 | -67.1 | 8.3 | 103.3
Cn1c(CSc2nc3ccccc3s2)n[nH]c1=S | 1.6 | -5.2 | 72.8* | -6.9 | 99.7
CC(=O)Oc1ccc(Cn2cnc3cc4ccccc4cc32)cc1 | 0.1 | 5.5* | -14.1 | 3.1 | 98.5
O=C(Nc1ccccc1)Nc1csc2ccccc12 | 0.3 | -2.3 | 46.0 | x | 62.6*
CCCCn1c(-c2csc3c2CCCC3)n[nH]c1=S | -2.3 | -6.8 | 99.7* | x | 92.2
O=C(NN1C(=O)C2C(c3ccccc3)C=CC(c3ccccc3)C2C1=O)c1ccccc1 (stereo not drawn) | 1.9 | 34.2* | -23.9 | -1.6 | 96.1
CC[C@H](C)[C@H]1O[C@]2(CC[C@@H]1C)C[C@@H]1C[C@@H](CC=C(C)[C@@H](O[C@H]3C[C@H](OC)[C@@H](O[C@H]4C[C@H](OC)[C@@H](O)[C@H](C)O4)[C@H](C)O3)[C@@H](C)C=CC=C3CO[C@@H]4[C@H](O)C(C)=C[C@@H](C(=O)O1)[C@]34O)O2 | x | x | x | -4.3 | 84.0
CC(C)Oc1ccc(Nc2ncnc3ccccc23)cc1 | -2.1 | -2.1 | 45.4 | 31.3* | 99.8
SMILES | VIM-2 inhibitor | IMP-1 inhibitor | PHOSPHO1 inh | PvdQ inh | Yeast superoxide
CS(=O)(=O)c1ccc(-c2sc3ccccc3c2C(=O)NCCCN2CCOCC2)cc1 | x | x | x | 8.7 | 85.7
CC(C)C(NC(=O)c1c(F)cccc1F)C(=O)NCCc1ccc(S(N)(=O)=O)cc1 (stereo not drawn) | -2.7 | -2.2 | 47.4 | -4.6 | 88.6
S=c1[nH]nc(-c2cccnc2)n1/N=C/C=C/c1ccccc1 | 4.7 | -0.1 | 67.4* | 11.7 | 112.8
O=C(CSc1nc(O)c(C2CCCCC2)c(=O)[nH]1)Nc1ccccc1Cl | -3.0 | -3.4 | 14.3 | -9.9 | 87.3
COc1ccccc1-n1c(CNC(=O)COc2ccccc2)n[nH]c1=S | -2.3 | -4.0 | 81.6* | 1.5 | 98.2
CC(C)CCNC(=O)C(c1ccc(O)cc1)N(C(=O)C1COc2ccccc2O1)c1cccc(O)c1 (stereo not drawn) | -5.5 | -2.7 | 64.2* | -12.0 | 100.1
N#Cc1c2n(c3c(=O)[nH]cnc13)CCCC2 | -1.8 | -0.2 | 7.6 | -11.5 | 102.4
COC1OC2COC(c3ccccc3)OC2C2OC12 (stereo not drawn) | x | x | x | -8.3 | x
Cc1cccc(NC(=S)NNC(=O)c2sccc2C)c1 | -2.8 | -3.3 | 80.4* | 3.2 | 102.4
CN(CC(=O)NCc1ccco1)CC(=O)Nc1cc(S(C)(=O)=O)ccc1Cl | x | x | x | -12.7 | x
COc1ccccc1/C=C/C=C1\Oc2c(ccc(O)c2CN2CCN(CCO)CC2)C1=O | 1.8 | 27.1* | 18.6 | 14.4 | 92.9
Cc1cc(NC(=O)CN2C(=O)NC(c3ccccc3)(c3ccc(C)c(C)c3)C2=O)no1 (stereo not drawn) | x | x | x | 3.2 | 121.1
CC[n+]1c(/C=C/Nc2ccccc2)sc2ccccc21 | -0.7 | -1.1 | 97.7* | 2.6 | 113.3
C#CCOCCOCCOCCNc1nc(N2CCN(C(=O)[C@H]([C@@H](C)CC)n3cc(CCCN=C(N)N)nn3)CC2)nc(N2CCN(C(=O)[C@H]([C@@H](C)CC)n3cc(CCC(=O)O)nn3)CC2)n1 | x | x | x | -16.2 | x
N#Cc1sc2nc3c(c(-c4ccco4)c2c1N)CCCC3 | 2.2 | 0.3 | 80.8* | 2.4 | 105.0
Cc1nc(NC(=O)COC(=O)c2cccs2)c(Cl)cc1Cl | x | x | x | -13.7 | x
COc1ccc(-c2cc(-c3n[nH]c(=S)n3-c3cc(OC)ccc3OC)[nH]n2)cc1 | -3.4 | -2.2 | 2.4 | -4.7 | 106.2
Cc1cc2nc(-c3ccccc3)cc(=O)n2[nH]1 | -4.3 | -3.6 | 28.8 | -11.9 | 114.2
CCc1cccc(NC(=O)CCS(=O)(=O)c2ccc(Br)cc2)c1 | -0.8 | 9.8* | 5.2 | -10.5 | 114.0
CC(=O)N1CCc2cc(S(=O)(=O)NCC(=O)NCc3ccccc3Cl)ccc21 | -6.3 | -2.4 | 64.7* | -12.8 | 73.5
Cc1cc(-c2ccccc2)c2c(=O)n(-c3ccccc3)[nH]c2n1 | -2.2 | -6.3 | 23.9 | 8.9 | 99.2
COc1ccc(OC)c2c1C(=O)c1ccccc1C2=O | 7.0 | -1.4 | 95.1* | x | 117.3
COc1ccc(NC(=O)CSc2nccn2Cc2ccco2)cc1 | -0.8 | 1.4 | 13.0 | -11.9 | 98.6
COc1ccc(C(=O)CNc2cccc(F)c2)cc1 | -0.9 | -0.7 | 11.4 | -7.4 | 131.3
O=c1c2c(-c3ccccc3)csc2nc2c3ccccc3c(NCCN3CCOCC3)nn12 | 6.3 | 0.4 | -25.2 | -23.5 | x
O=C(CSc1nc2[nH]ncc2c(=O)[nH]1)Nc1ccccc1 | -0.6 | -1.1 | 8.6 | -13.2 | 81.0
CCOc1ccc(C2C(C#N)=C(N)SC(N)=C2C#N)cc1OCC | x | x | -11.8 | -5.5 | 106.6
O=c1[nH]c(SCc2ccccc2)nc2[nH]ncc12 | -0.1 | -2.7 | 63.7* | -16.9 | 87.9
